≈ marks a conversion by molar mass, not a printed value. Calls of active or inactive are those of the source. The rule behind the calls is not given here.
Assays:
Staphylococcus aureus [1] = test: Antibacterial activity against clinical isolates of Staphylococcus aureus DM4001R after 24 hrs by […]; assay type: functional
Bacillus cereus = test: Antibacterial activity against clinical isolates of Bacillus cereus ATCC 11778 after 24 hrs by […]; assay type: functional; conditions: ATCC 11778, 24 h
Staphylococcus aureus [2] = test: Induction of membrane permeabilization in clinical isolates of Staphylococcus aureus DM4001 at 10 uM measured for 200 sec by SYTOX green influx assay; assay type: functional, organism-based
Outline: (§1)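 Exponential-phase cells washed twice in 20 mM PBS pH 7 and adjusted to OD620 0.09. Given 3 µM SYTOX Green and kept in the dark until fluorescence was stable, then compound added. Fluorescence followed in a stirred cuvette at ex 504/em 523 nm. Melittin 10 µg/mL was the positive control. Run at least twice; one run reported.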

Staphylococcus aureus [3] = test: Antibacterial activity against clinical isolates of methicillin-resistant Staphylococcus aureus DM9808R after 24 hrs by […]; assay type: functional
Staphylococcus aureus [4] = test: Antibacterial activity against clinical isolates of methicillin-resistant Staphylococcus aureus DM21455 after 24 hrs by […]; assay type: functional; conditions: DM21455, 24 h
Staphylococcus aureus [5] = test: Induction of membrane disruption in clinical isolates of Staphylococcus aureus DM4001 assessed as membrane integrity incubated for 10 mins by live/dead baclight bacterial viability assay relative to control; assay type: functional; parameters: concentration or dose not given beside the values
Outline: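 Exponential-phase cells washed in 0.9% saline, OD670 0.3, exposed to compound 10 min at room temperature. Pelleted, resuspended, then stained with SYTO 9 (10 µM) plus propidium iodide (60 µM) 15 min dark. Excitation 485 nm, emission 500–700 nm; green/red ratio converted to % damage using standards of 0–100% isopropanol-killed cells.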

[6] = Hemolytic activity against New Zealand white rabbit RBC after 1 hr by microplate reader analysis; assay type: ADME, cell-based, Oryctolagus cuniculus, Erythrocyte; conditions: rabbit red blood cells
Outline: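 Rabbit RBCs spun from serum at 3,000 rpm for 10 min and washed twice in PBS. Mixed with compound in DMF at 4% v/v RBCs, 1 h at 37 °C. After centrifugation, hemoglobin in the supernatant read at 576 nm. 2% Triton X-100 was the positive control and 1% DMF the negative control.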

[7] = Membrane permeabilization activity assessed as release of calcein from DOPC liposomes at lipid:compound ratio of 8 incubated for 30 mins by fluorescence assay; assay type: ADME; conditions: 0.5 h
Outline: (§2)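 Freeze-thawed, extruded, then gel-filtered. Final lipid 50 µM with compound added from DMF (<0.2%). Fluorescence at ex 490/em 520 nm over 30 min; 0.1% Triton X-100 defined 100% lysis.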

[8] = Membrane permeabilization activity assessed as release of calcein from DOPE/DOPG liposomes at lipid:compound ratio of 4 incubated for 30 mins by fluorescence assay; assay type: ADME; conditions: 0.5 h; outline: as §2
[9] = Membrane permeabilization activity assessed as release of calcein from DOPC liposomes at lipid:compound ratio of 4 incubated for 30 mins by fluorescence assay; assay type: ADME; conditions: 0.5 h; outline: as §2
[10] = Membrane permeabilization activity assessed as release of calcein from DOPE/DOPG liposomes at lipid:compound ratio of 8 incubated for 30 mins by fluorescence assay; assay type: ADME; conditions: 0.5 h; outline: as §2
[11] = Membrane permeabilization activity assessed as release of calcein from DOPE/DOPG liposomes at lipid:compound ratio of => 16 incubated for 30 mins by fluorescence assay; assay type: ADME; conditions: 0.5 h; outline: as §2
[12] = Membrane permeabilization activity assessed as release of calcein from DOPC liposomes at lipid:compound ratio of => 16 incubated for 30 mins by fluorescence assay; assay type: ADME; conditions: 0.5 h; outline: as §2
[13] = Selectivity index, ratio of HC50 for hemolytic activity against New Zealand white rabbit RBC to MIC for clinical isolates of Staphylococcus aureus DM4001
Staphylococcus aureus [14] = test: Induction of membrane permeabilization in clinical isolates of Staphylococcus aureus DM4001 assessed as ATP leakage at MIC incubated for 10 mins by firefly luciferase based luminometry analysis; assay type: functional
Outline: (§3)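 Exponential-phase cells washed twice in 20 mM PBS pH 7 and set to OD620 0.3. Exposed 10 min at 37 °C, then spun at 4000 rpm for 5 min. Supernatant mixed with luciferase reagent (1 mM DTT, 0.5 mM D-luciferin, 1.25 µg/mL firefly luciferase). Luminescence read over 30 cycles.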

Staphylococcus aureus [15] = test: Induction of membrane permeabilization in clinical isolates of Staphylococcus aureus DM4001 at MIC by SYTOX green uptake assay; assay type: functional; outline: as §1
[16] = Membrane permeabilization activity assessed as release of calcein from DOPC liposomes at 16 to 64 lipid:compound ratio incubated for 30 mins by fluorescence assay; assay type: ADME; conditions: 0.5 h
[17] = Membrane permeabilization activity assessed as release of calcein from DOPE/DOPG large unilamellar vesicles at 0.125 to 0.5 compound:lipid ratio incubated for 30 mins by fluorescence assay; assay type: ADME; conditions: 0.5 h; outline: as §2
Staphylococcus aureus [18] = test: Induction of membrane permeabilization in clinical isolates of Staphylococcus aureus DM4001 at 50 uM by SYTOX green uptake assay; assay type: functional; outline: as §1
Staphylococcus aureus [19] = test: Induction of membrane permeabilization in clinical isolates of Staphylococcus aureus DM4001 assessed as ATP leakage at 50 uM incubated for 10 mins by firefly luciferase based luminometry analysis; assay type: functional; outline: as §3
Staphylococcus aureus [20] = test: Induction of membrane permeabilization in clinical isolates of Staphylococcus aureus DM4001 by SYTOX green uptake assay; assay type: functional; outline: as §1
Staphylococcus aureus [21] = test: Bactericidal activity against clinical isolates of methicillin resistant Staphylococcus aureus DM21455 assessed as log reduction in viability measured up to 300 mins by time kill kinetic study; assay type: functional, organism-based
Outline: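 Colonies from 18–22 h TSA plates suspended in 0.31 mM phosphate buffer pH 7.2 at 10^5–10^6 CFU/mL. Treated at 1×, 2× and 4× MIC at 35 °C, sampled at 10 min, 30 min, 1 h, 2 h and 5 h. Ten-fold dilutions spread on MHA, 35 °C for 48–72 h, colonies counted. Detection limit 100 CFU/mL; bactericidal means 3-log drop versus untreated.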

Row | Structure (SMILES) | MIC (Staphylococcus aureus [1]) [µg/mL] | MIC (Bacillus cereus) [µg/mL] | Activity (Staphylococcus aureus [2]) | MIC (Staphylococcus aureus [3]) [µg/mL] | MIC (Staphylococcus aureus [4]) [µg/mL] | Activity (Staphylococcus aureus [5]) [%] | HC50 at 1 h [6] [µg/mL] | Selectivity ratio [13] | also measured
1 | CCN(CC)CCOc1cc2oc3cc(OCCN(CC)CC)c(OC)c(CC=C(C)C)c3c(=O)c2c(O)c1CC=C(C)C | > 50 | > 50 | Active | > 50 | > 50 | 64.1 | > 200 |  | 
2 | COc1c(O)cc2oc3cc(O)c(CCC(C)C)c(O)c3c(=O)c2c1CCC(C)C | > 50 | > 50 |  | > 50 | > 50 |  | > 200 |  | Activity [7]: Not Active; Activity [8]: Not Active; Activity [9]: Not Active; Activity [10]: Not Active; Activity [11]: Not Active; Activity [12]: Not Active
3 | O=c1c2ccc(O)cc2oc2cc(O)cc(O)c12 | > 50 | > 50 |  | > 50 | > 50 |  | > 200 |  | Activity [7]: Not Active; Activity [8]: Not Active; Activity [9]: Not Active; Activity [10]: Not Active; Activity [11]: Not Active; Activity [12]: Not Active
4 | COc1c(OCCCCN(C)C)cc2oc3cc(OCCCCN(C)C)c(CC=C(C)C)c(O)c3c(=O)c2c1CC=C(C)C | 3.12 (≈ 5.13 µM) | 6.25 (≈ 10.3 µM) |  | 3.12 (≈ 5.13 µM) | 3.12 (≈ 5.13 µM) |  | 32.1 | 10.3 | Activity (Staphylococcus aureus [14]): 3.769 µM; Activity (Staphylococcus aureus [15]): 23925 cps; Activity [16]: Active
5 | CCN(CC)CCCCCCCCCCCCOc1cc2oc3cc(OCCCCCCCCCCCCN(CC)CC)c(OC)c(CC=C(C)C)c3c(=O)c2c(O)c1CC=C(C)C | > 50 | > 50 | inactive | > 50 | > 50 | 99.9 | > 200 |  | Activity [17]: 60%
6 | CCCCN(CCCC)CCCCOc1cc2oc3cc(OCCCCN(CCCC)CCCC)c(OC)c(CC=C(C)C)c3c(=O)c2c(O)c1CC=C(C)C | > 50 | > 50 |  | > 50 | > 50 |  | > 200 |  | Activity (Staphylococcus aureus [18]): 1768 cps; Activity (Staphylococcus aureus [19]): 763 nM
7 | CCN(CC)CCCCCCOc1cc2oc3cc(OCCCCCCN(CC)CC)c(OC)c(CC=C(C)C)c3c(=O)c2c(O)c1CC=C(C)C | 1.56 (≈ 2.16 µM) | 3.12 (≈ 4.33 µM) | Active | 3.12 (≈ 4.33 µM) | 1.56 (≈ 2.16 µM) | 45.1 |  | 17 | 
8 | CCN(CC)CCCCOc1cc2oc3cc(OCCCCN(CC)CC)c(OC)c(CC=C(C)C)c3c(=O)c2c(O)c1CC=C(C)C | 0.39 (≈ 0.587 µM) | 3.12 (≈ 4.7 µM) | Active | 0.78 (≈ 1.17 µM) | 0.39 (≈ 0.587 µM) | 37.8 |  | 50.4 | Activity (Staphylococcus aureus [14]): 2.235 µM; Activity (Staphylococcus aureus [15]): 61679 cps; Activity [17]: > 70%; Activity [11]: > 70%; Activity [12]: > 70%
9 | COc1c(O)cc2oc3cc(O)c(CC=C(C)C)c(O)c3c(=O)c2c1CC=C(C)C [MANGOSTIN] | 2 (≈ 4.87 µM) |  |  |  |  |  |  | 4.5 | Activity [7]: 14.1%; Activity [9]: 33.6%; Activity [10]: 16%; Activity [11]: < 10%; Activity [12]: < 10%
10 | CCN(CC)CCCCCOc1cc2oc3cc(OCCCCCN(CC)CC)c(OC)c(CC=C(C)C)c3c(=O)c2c(O)c1CC=C(C)C | 1.56 (≈ 2.25 µM) | 6.25 (≈ 9.02 µM) | Active | 1.56 (≈ 2.25 µM) | 0.78 (≈ 1.13 µM) | 43 |  | 9 | 
11 | CCN(CC)CCCCCCCCCCOc1cc2oc3cc(OCCCCCCCCCCN(CC)CC)c(OC)c(CC=C(C)C)c3c(=O)c2c(O)c1CC=C(C)C | > 50 | > 50 | inactive | > 50 | > 50 | 100 | 200 |  | Activity [17]: > 70%
12 | COc1c(OCCCCN2CC[C@H](N(C)C)C2)cc2oc3cc(OCCCCN4CC[C@H](N(C)C)C4)c(CC=C(C)C)c(O)c3c(=O)c2c1CC=C(C)C | 12.5 (≈ 16.7 µM) | 6.25 (≈ 8.37 µM) |  | 6.25 (≈ 8.37 µM) | 6.25 (≈ 8.37 µM) |  | 28.9 | 2.3 | Activity (Staphylococcus aureus [18]): 58191 cps; Activity (Staphylococcus aureus [19]): 7962 nM
13 | CCN(CC)CCCCOc1ccc2c(=O)c3c(O)cc(OCCCCN(CC)CC)cc3oc2c1 | > 50 | > 50 |  | > 50 | > 50 |  | > 200 |  | Activity [7]: Not Active; Activity [8]: Not Active; Activity [9]: Not Active; Activity [10]: Not Active; Activity [11]: Not Active; Activity [12]: Not Active
14 | COc1c(OCCCCN(C)Cc2ccccc2)cc2oc3cc(OCCCCN(C)Cc4ccccc4)c(CC=C(C)C)c(O)c3c(=O)c2c1CC=C(C)C | > 50 | > 50 |  | > 50 | > 50 |  | > 200 |  | Activity (Staphylococcus aureus [18]): 1778 cps; Activity (Staphylococcus aureus [19]): 574 nM
15 | CCN(CC)CCCCOc1cc2oc3cc(OCCCCN(CC)CC)c(OC)c(CC=C(C)C)c3c(=O)c2c(OCCCCN(CC)CC)c1CC=C(C)C | 12.5 (≈ 15.8 µM) | 50 (≈ 63.1 µM) |  | 50 (≈ 63.1 µM) | 25 (≈ 31.6 µM) |  | > 200 |  | Activity (Staphylococcus aureus [20]): 4305.1 cps
16 | CCN(CC)CCCCCCCCOc1cc2oc3cc(OCCCCCCCCN(CC)CC)c(OC)c(CC=C(C)C)c3c(=O)c2c(O)c1CC=C(C)C | > 50 | > 50 | Active | > 50 | > 50 | 95.5 | 53.1 |  | Activity [17]: > 70%
17 | CN[C@@H](CC(C)C)C(=O)N[C@H]1C(=O)N[C@@H](CC(N)=O)C(=O)N[C@H]2C(=O)N[C@H]3C(=O)N[C@H](C(=O)N[C@@H](C(=O)O)c4cc(O)cc(O)c4-c4cc3ccc4O)[C@H](O)c3ccc(c(Cl)c3)Oc3cc2cc(c3O[C@H]2O[C@@H](CO)[C@H](O)[C@@H](O)[C@@H]2O[C@@H]2C[C@@](C)(N)[C@@H](O)[C@@H](C)O2)Oc2ccc(cc2Cl)[C@H]1O |  |  |  |  |  |  |  |  | Activity (Staphylococcus aureus [21]): inactive
18 | CCN(CC)CCCOc1cc2oc3cc(OCCCN(CC)CC)c(OC)c(CC=C(C)C)c3c(=O)c2c(O)c1CC=C(C)C | 0.78 (≈ 1.22 µM) | 6.25 (≈ 9.81 µM) | Active | 0.78 (≈ 1.22 µM) | 0.39 (≈ 0.612 µM) | 46.2 |  | 20.9 | 
19 | CCCCN(CC)CCCCOc1cc2oc3cc(OCCCCN(CC)CCCC)c(OC)c(CC=C(C)C)c3c(=O)c2c(O)c1CC=C(C)C | 12.5 (≈ 17.3 µM) | 25 (≈ 34.7 µM) |  | 6.25 (≈ 8.67 µM) | 25 (≈ 34.7 µM) |  | > 200 | > 16 | Activity (Staphylococcus aureus [14]): 12.48 µM; Activity (Staphylococcus aureus [15]): 64790 cps

From ChEMBL document CHEMBL3751813, “Nonpeptidic Amphiphilic Xanthone Derivatives: Structure-Activity Relationship and Membrane-Targeting Properties” (J Med Chem, 2016)
